CHRM5 agonist – agonists of human muscarinic M5 receptor (CHRM5); CHO-K1 hM5 cells, Fluo-8 calcium fluorescence; 0% DMSO wells, 100% maximal acetylcholine response; activation, % at 3 µM; P08912; actives 0.19% (n = 360,000); AID 624037;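 active = activation above the run's mean over test compounds plus 3 SD, cut at about 23% in these data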;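 note: signal is peak over basal fluorescence ratio across the kinetic read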
Target sequence (P08912 whole entry, looked up): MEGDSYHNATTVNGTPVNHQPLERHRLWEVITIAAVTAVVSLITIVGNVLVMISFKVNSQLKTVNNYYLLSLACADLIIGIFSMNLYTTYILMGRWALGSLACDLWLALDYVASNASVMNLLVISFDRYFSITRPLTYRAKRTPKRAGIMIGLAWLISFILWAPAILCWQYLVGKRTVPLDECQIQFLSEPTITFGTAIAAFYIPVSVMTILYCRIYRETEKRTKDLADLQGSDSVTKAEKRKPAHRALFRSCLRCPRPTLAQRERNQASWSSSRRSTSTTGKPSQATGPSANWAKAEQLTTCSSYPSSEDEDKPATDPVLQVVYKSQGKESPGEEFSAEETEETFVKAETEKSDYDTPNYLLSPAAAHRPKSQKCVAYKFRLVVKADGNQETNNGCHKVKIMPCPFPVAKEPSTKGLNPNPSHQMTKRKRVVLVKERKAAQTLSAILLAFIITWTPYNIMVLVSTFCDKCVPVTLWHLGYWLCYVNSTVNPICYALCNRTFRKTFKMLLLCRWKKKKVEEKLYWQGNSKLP
CHRM5 antagonist – blocks acetylcholine activation of human M5 receptor; actives 0.59% (n = 360,000); AID 624040; CHO-hM5 cells, Fluo-8 calcium fluorescence, ACh EC80; inhibition, % at 3 µM;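 active = inhibition above a per-plate cutoff, the mean of that plate's test compounds plus 3 SD, cut at about 27% in these data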;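 note: 0% = acetylcholine EC80 with DMSO and 100% = DMSO without agonist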
M4 antag – blocks acetylcholine activation of human M4 receptor | P08173 | CHO-hM4 cells, ACh EC80, Fluo-8 calcium fluorescence | inhibition, % at 3 µM | actives 0.73% (n = 360,000) | AID 624125;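 active = inhibition above its plate's cutoff, the mean inhibition of sample wells plus 3 SD, cut at about 27% in these data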;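 note: 0% = acetylcholine EC80 with DMSO and 100% = DMSO without agonist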
CHRM4 PAM – positive allosteric modulators of human muscarinic M4 receptor | P08173 | activation, % at 3 µM | actives 0.4% (n = 360,000) | CHO-K1 hM4/Gqi5, Fluo-8 calcium fluorescence, ACh EC20; 0% = ACh EC20, 100% = maximal ACh;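 active = activation above its plate's cutoff, the mean activation of sample wells plus 3 SD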
CHRM5 PAM – positive allosteric modulators of human muscarinic M5 receptor; P08912; activation, % at 3 µM; CHO-K1 hM5, Fluo-8 calcium, ACh EC20 PAM; 0% = ACh EC20, 100% = ACh EC100; actives 0.3% (n = 360,000);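 active = activation above the run cutoff, the mean activation of all test compounds plus 3 SD, cut at about 18% in these data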
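System – CHO-K1 hM5 cells · Compound – 3 µM, single dose · Incubation – compound preincubation 140 s before EC20 acetylcholine addition · Technique – Fluo-8 calcium fluorescence · Measure – Max/basal fluorescence ratio as % of EC20–EC100 ACh window · Benchmarks – low control EC20 acetylcholine (0%), high control EC100 acetylcholine (100%) · Replication – singlicate, one well per test compound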
M4 ag – agonists of human muscarinic M4 receptor (CHRM4). CHO-K1 hM4/Gqi5, Fluo-8 calcium fluorescence; vehicle 0%, full acetylcholine response 100%. actives 0.14% (n = 360,000). activation, % at 3 µM;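 active = activation above the run mean over all test wells plus 3 SD, cut at about 32% in these data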;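 note: peak over basal fluorescence ratio per well then scaled between controls; 0% = DMSO wells and 100% = acetylcholine at EC100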
* = called active by the depositor. In the library only some 1.8% were active in any assay of this set; here they are far more common.

SMILES	CHRM5 agonist	CHRM5 antagonist	M4 antag	CHRM4 PAM	CHRM5 PAM	M4 ag
Cc1ccccc1C1c2[nH]c3ccccc3c2CCN1CCCn1cccn1 (configuration not stated)	-17.4	14.1	61.0*	-43.5	-23.1	-0.2
CN1CCN(CC/C=C2/c3ccccc3Sc3ccc(S(=O)(=O)N(C)C)cc32)CC1	0.5	-2.1	-2.7	-6.3	-9.4	7.1
Cc1ccccc1N1CCN(CCN2C(=O)CC(=C3c4ccccc4-c4ccccc43)C2=O)CC1	1.7	-3.8	-10.8	14.1	5.8	0.5
COc1ccc2c(c1)c1c3n2CCN(C)C3=NCC1	0.9	-2.2	-6.4	15.2*	6.7	1.1
CC(NC(=O)Nc1ccc([N+](=O)[O-])cc1)C(c1ccccc1)N1CCOCC1 (configuration not stated)	31.2*	2.9	-3.7	0.2	-7.9	76.2*
Clc1cccc(Cl)c1/C=N/Nc1c(Cl)cncc1Cl	5.5	-15.0	4.3	-1.3	27.9*	0.0
N#CCCn1c(O)c(N=NC(=O)CNC(=O)c2cccs2)c2ccccc21	-1.2	0.2	1.1	2.2	5.5	3.2
O=C(Oc1ccc2cccc(OC(=O)N3CCOCC3)c2c1)N1CCOCC1	1.1	2.0	-1.6	0.6	19.4*	1.3
O=C(NCC1CCCO1)c1cc(Br)c(Br)s1 (configuration not stated)	0.3	-7.5	-8.2	4.9	4.2	3.3
CCCOc1ccc(C2=CC(=O)C[C@H](c3ccc(OC)cc3)C2)cc1	-2.5	0.5	12.3	-5.1	-6.3	1.1
COc1cc(/C=N/NC(=O)c2cc(-c3cccc(Br)c3)nc3ccccc23)cc(OC)c1O	0.4	6.1	3.4	-5.6	0.2	2.0
CN(C)CCCN1c2ccccc2CCc2ccccc21	-1.6	80.0*	69.5*	-17.4	-19.2	1.7
CC(C)c1ccc(NC(=O)c2cc(-c3cc(F)ccc3OCC3CCCO3)n[nH]2)cc1 (configuration not stated)	-1.7	-1.4	0.4	-2.2	-8.6	-0.7
CCOC(=O)c1ccc2c(c1)n(CC)c(/C=C/N(C)c1ccccc1)[n+]2CC	-1.4	-5.3	-2.4	-6.7	4.0	-0.1
Cn1c(=Nc2ccc(N3CCOCC3)cc2)ccc2ccccc21	-1.9	39.3*	20.6	-5.1	-21.1	1.6
COc1ccc(-n2nc3c(N4CCC(C(=O)N5CCC(C)CC5)CC4)nnc(C)c3c2C)cc1	-5.1	42.9*	20.5	-12.2	-14.9	0.6
CCNC(=S)NC1CC2CCCC(C1)N2CCc1ccccc1 (configuration not stated)	-23.3	69.2*	37.5*	-15.0	-33.9	0.5
CCc1ccc2[nH]c(=O)c(C(c3nnnn3Cc3ccc(OC)cc3)N3CCOCC3)cc2c1 (configuration not stated)	0.6	-0.6	5.2	38.9*	-3.8	2.1
Cc1ccc(N/N=C2\CS(=O)(=O)N(C)c3ccsc32)cc1	-5.9	1.1	7.6	0.3	-9.2	0.6
CCN(C(=O)CN1CC(C)OC(C)C1)c1c(N)n(Cc2ccccc2)c(=O)[nH]c1=O (configuration not stated)	0.1	10.8	0.1	8.3	5.0	0.1
C#C[C@]1(OC(C)=O)CCC2C3CCC4=CC(=O)CC[C@@H]4C3CC[C@@]21C (some centres not stated)	26.6*	2.9	-9.3	-6.8	-16.9	12.9
COc1ccc(-n2cnc3cc(C(=O)NCC4CCCO4)ccc32)cc1 (configuration not stated)	-3.5	3.3	5.9	2.0	1.4	2.2
CCCC(O)(CCN1CCOCC1)c1ccc(Cl)cc1 (configuration not stated)	-19.0	19.0	21.6	-40.4	-30.4	0.7
CCCCCCCCCCC[N+](C)(C)CC/C=C1/c2ccccc2Sc2ccc(Cl)cc21	-8.0	82.2*	52.2*	-19.3	-18.2	0.6
Cc1cccc(OCc2nc(C#N)c(N3CC(C)CC(C)C3)o2)c1 (configuration not stated)	-1.1	5.1	-11.1	-4.0	-10.2	-1.3
SMILES	CHRM5 agonist	CHRM5 antagonist	M4 antag	CHRM4 PAM	CHRM5 PAM	M4 ag
CC(Oc1ccc(F)cc1)C(=O)Nc1ccc(S(=O)(=O)NC2=NCCCCC2)cc1 (configuration not stated)	17.3	15.2	1.2	1.8	-7.4	16.7
CN(C)CCC=C1c2ccccc2CCc2ccccc21	-0.5	98.8*	95.3*	-16.9	-19.3	3.0
CCCCn1c(N)c(N(CCOC)C(=O)CC(NC(=O)c2ccccc2)c2ccccc2)c(=O)[nH]c1=O (configuration not stated)	-3.5	9.7	0.2	2.1	3.5	0.4
CCCCCC[n+]1c(-c2ccc(Cl)cc2Cl)csc1Nc1ccccc1	-0.3	-4.5	-10.0	1.3	-2.6	0.2
CCN(CC(=O)Nc1c(F)cccc1F)C(=O)c1nn(C)c(=O)c2ccccc12	1.2	22.5	11.0	-2.0	-5.4	1.5
CCOC(=O)c1c(NC(=O)c2ccco2)sc2c1CCCCC2	1.4	9.0	-1.2	4.0	-0.8	-1.6
Cc1cc(N2CCCC2=O)cc(C)c1S(=O)(=O)NCCOc1ccc(C(C)(C)C)cc1	2.4	33.4*	28.0*	-16.6	-25.8	12.2
O=C(OCc1ccccc1)N1CCOCCOCCN(C(=O)OCc2ccccc2)CCOCCOCC1	2.2	15.9	-0.3	3.2	-7.3	12.6
CCN1C(=O)/C(=C/c2ccc(N3CCCC3)cc2)NC1=S	96.5*	58.9*	36.8*	-17.3	-21.5	58.4*
CCn1c(SCC(=O)c2cc(OC)ccc2OC)nnc1C(C)C	-7.3	-9.1	-12.3	19.2*	6.8	0.9
CC(C)C12CN3CC(C(C)C)(CN(C1)C3c1ccccc1)C2O (configuration not stated)	5.9	1.5	-0.2	32.4*	-2.4	1.2
COc1cccc(-c2nc(C#N)c(N3CCN(C(=O)c4ccco4)CC3)o2)c1	-3.0	-8.1	2.7	21.6*	4.9	0.6
CC(NC(=O)C1CCC(C(C)(C)C)CC1)C(c1ccccc1)N1CCOCC1 (configuration not stated)	-2.0	-0.5	6.0	-5.9	-2.1	-1.3
CN(C)c1ccc(-c2csc(C(O)c3cccc(Cl)c3)n2)cc1 (configuration not stated)	7.4	18.7	16.8	-12.9	-20.8	47.4*
Cc1cccc(C)c1C(OCCN(C)C)C1CCCCC1 (configuration not stated)	-8.6	100.4*	77.0*	-19.7	-19.0	5.3
Nc1nc(Nc2ccccc2F)nc(NCc2ccccc2)c1[N+](=O)[O-]	6.3	-4.6	-8.0	6.2	19.1*	-1.3
